How the values were obtained:
Phosphodiesterase 4A = target: T1, Phosphodiesterase 4A (Sus scrofa, UniProt O77823); assay: Inhibitory potency against pig aortic PDE IV
T1 sequence (O77823 whole entry): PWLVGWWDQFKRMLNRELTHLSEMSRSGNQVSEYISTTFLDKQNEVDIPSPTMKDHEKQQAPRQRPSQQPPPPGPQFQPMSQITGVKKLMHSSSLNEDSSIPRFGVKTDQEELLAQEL
Method in brief: (§1)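 Pig aortic PDE isozymes were separated by DEAE-trisacryl anion-exchange chromatography. PDE III was assayed in the presence of rolipram (10 µM) and PDE IV in the presence of siguazodan (10 µM) to exclude cross-contamination.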

[1] = Inhibitory potency against pig aortic PDE III.; set-up: species or system Sus scrofa; method in brief: as §1
[2] = target: Phosphodiesterase 1 (Sus scrofa); assay: Inhibitory potency against pig aortic PDE I.
Phosphodiesterase 4 [3] = target: T2, Phosphodiesterase 4 (Homo sapiens, UniProt P27815+Q08499+Q07343+Q08493); assay: Inhibition of solubilized eosinophil PDE IV; type: protein assay, Cavia porcellus
Cavia porcellus [4] = assay: In vivo bronchodilator effect on histamine-induced bronchospasm in anaesthetized guinea pigs at 200 ug intravenous dose; type: functional
Cavia porcellus [5] = assay: In vivo bronchodilator effect on histamine-induced bronchospasm in anaesthetized guinea pigs at 100 ug intravenous dose; type: functional
Cavia porcellus [6] = species: Cavia porcellus; assay: Inhibition of superoxide O2-generation from guinea pig peritoneal eosinophils; type: functional
Method in brief: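 Guinea pig peritoneal eosinophils (10^6/well) were incubated for 45 min at 37 °C in HBSS with p-iodonitrotetrazolium violet (0.5 mg/mL). Superoxide was measured as SOD-inhibitable dye reduction: cells were pelleted and dissolved overnight at room temperature in DMSO/0.6 M HCl, and absorbance was read at 492 nm.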

Cavia porcellus [7] = assay: In vivo bronchodilator effect on histamine-induced bronchospasm in anaesthetized guinea pigs at 20 ug intravenous dose; type: functional
Phosphodiesterase 4 [8] = target: T2, Phosphodiesterase 4; assay: Inhibition of guinea pig PDE IV; type: protein assay, Cavia porcellus; conditions: target entry is the homologue from another species
Cavia porcellus [9] = assay: In vivo bronchodilator effect on histamine-induced bronchospasm in anaesthetized guinea pigs at 50 ug intravenous dose; type: functional
Cavia porcellus [10] = assay: In vivo bronchodilator effect on histamine-induced bronchospasm in anaesthetized guinea pigs at 10 ug intravenous dose; type: functional

| SMILES | IC50 (Phosphodiesterase 4A) [µM] | IC50 [1] [µM] | further results |
| --- | --- | --- | --- |
| COc1ccc(C(=O)NCc2ccccc2Cl)cc1OC1CCCC1 | > 1000 |  |  |
| COc1ccc(C(=O)Nc2ccccc2Br)cc1OC1CCCC1 | 0.13 | > 1000 | IC50 [2]: > 1000 µM |
| CCCCOc1cc(C(=O)Nc2c(F)cccc2F)ccc1OC | 0.3 |  |  |
| COc1ccc(C(=O)Nc2ccccc2Cl)cc1OC(C)=O | 70 |  |  |
| COc1ccc(C(=O)Nc2ccccc2F)cc1OC1CCCC1 | 10.7 | > 1000 | IC50 [2]: > 1000 µM |
| COc1ccc(C(=O)Nc2c(F)c(F)nc(F)c2F)cc1OC1CCCC1 | 0.55 |  |  |
| COc1ccc(C(=O)Nc2ccc(F)cc2)cc1OC1CCCC1 | > 1000 | > 1000 | IC50 [2]: > 1000 µM |
| CCCCOc1cc(C(=O)Nc2c(Cl)cncc2Cl)ccc1OC | 0.008 |  | IC50 (Phosphodiesterase 4 [3]): 0.0025 µM; Duration (Cavia porcellus [4]): 32 min; Duration (Cavia porcellus [5]): 34 min; Reduction (Cavia porcellus [5]): 52%; IC50 (Cavia porcellus [6]): 0.48 µM; Reduction (Cavia porcellus [7]): 78%; IC50 (Phosphodiesterase 4 [8]): 0.0085 µM |
| COc1ccc(C(=O)Nc2cccc(C)c2)cc1OC1CCCC1 | 1 | > 200 |  |
| COc1ccc(C(=O)Nc2ccc(C)cc2)cc1OC1CCCC1 | > 200 | > 200 | IC50 [2]: > 200 µM |
| COc1ccc(C(=O)Nc2c(F)cccc2F)cc1OC | 0.9 |  |  |
| COc1ccc(C(=O)Nc2c(Cl)ncnc2Cl)cc1OC1CCCC1 | 0.4 |  |  |
| COc1ccc(C(=O)Nc2ccccn2)cc1OC1CCCC1 | 1 |  |  |
| COc1ccc(C(=O)Nc2ccc(Cl)cc2)cc1OC1CCCC1 | > 1000 | > 1000 | IC50 [2]: > 1000 µM |
| COc1ccc(C(=O)Nc2ccncc2)cc1OC1CCCC1 | 0.8 |  |  |
| COc1ccc(C(=S)Nc2ccccc2Cl)cc1OC1CCCC1 | 0.2 |  |  |
| COc1ccc(C(=O)Nc2ncccc2C)cc1OC1CCCC1 | 3.1 |  |  |
| COc1ccc(C(=O)Nc2c(Cl)cncc2Cl)cc1OC1CCCC1 |  |  | Reduction (Cavia porcellus [9]): 78%; IC50 (Cavia porcellus [6]): 0.024 µM; Reduction (Cavia porcellus [7]): 56%; Reduction (Cavia porcellus [10]): 36% |
| COc1ccc(C(=O)Nc2ccccc2C(C)=O)cc1OC1CCCC1 | 1.2 | > 40 |  |
| COc1ccc(C(=O)Nc2c(Br)cncc2Br)cc1OC1CCCC1 | 0.007 |  |  |
| COc1ccc(C(=O)Nc2c(F)cccc2F)cc1 | 37 |  |  |
| COc1ccc(C(=O)Nc2c(Br)cccc2Br)cc1OC1CCCC1 | 0.4 | > 1000 |  |
| COc1ccc(C(=O)Nc2ccccc2Cl)cc1OC | 0.65 |  |  |
| COc1ccc(C(=O)Nc2c(F)c(F)nc(F)c2Cl)cc1OC1CCCC1 | 0.1 |  |  |

| SMILES | IC50 (Phosphodiesterase 4A) [µM] | IC50 [1] [µM] | further results |
| --- | --- | --- | --- |
| COc1ccc(C(=O)Nc2c(Cl)cccc2Cl)cc1OC1CCCC1 | 0.023 | > 1000 | IC50 (Phosphodiesterase 4 [3]): 0.005 µM; Duration (Cavia porcellus [4]): 30 min; Duration (Cavia porcellus [5]): 34 min; Reduction (Cavia porcellus [5]): 48%; IC50 (Cavia porcellus [6]): 0.53 µM; Reduction (Cavia porcellus [7]): 55%; IC50 (Phosphodiesterase 4 [8]): 0.023 µM |
| COc1ccc(C(=O)Nc2cc(Cl)ccc2Cl)cc1OC1CCCC1 | 0.5 | > 200 |  |
| COc1ccc(C(=O)Nc2c(F)cnc(F)c2F)cc1OC1CCCC1 | 0.085 |  |  |
| COc1ccc(C(=O)Nc2c(C)cccc2C)cc1OC1CCCC1 | 0.1 | > 200 | IC50 (Phosphodiesterase 4 [3]): 0.065 µM; Duration (Cavia porcellus [5]): 16 min; Reduction (Cavia porcellus [5]): 24%; IC50 (Cavia porcellus [6]): 0.17 µM; IC50 (Phosphodiesterase 4 [8]): 0.106 µM |
| O=C(Nc1c(F)cccc1F)c1cccc(OC2CCCC2)c1 | 15 |  |  |
| COc1ccc(C(=O)Nc2c(F)cccc2F)cc1OC1CCCC1 | 0.07 | > 1000 | IC50 (Phosphodiesterase 4 [3]): 0.018 µM; Duration (Cavia porcellus [4]): 48 min; IC50 [2]: > 1000 µM; Duration (Cavia porcellus [5]): 18 min; Reduction (Cavia porcellus [5]): 29%; IC50 (Cavia porcellus [6]): 0.58 µM; Reduction (Cavia porcellus [7]): 54%; IC50 (Phosphodiesterase 4 [8]): 0.066 µM |
| COc1ccc(C(=O)Nc2ccccc2C)cc1OC1CCCC1 | 0.3 | > 1000 | IC50 [2]: > 1000 µM |
| COc1ccc(C(=O)Nc2c(Cl)c[n+]([O-])cc2Cl)cc1OC1CCCC1 | 0.002 |  | IC50 (Phosphodiesterase 4 [3]): 0.002 µM; Duration (Cavia porcellus [9]): 18 min; Reduction (Cavia porcellus [9]): 45%; Duration (Cavia porcellus [5]): 39 min; Reduction (Cavia porcellus [5]): 54%; IC50 (Cavia porcellus [6]): 0.3 µM; IC50 (Phosphodiesterase 4 [8]): 0.0023 µM |
| COc1ccc(C(=O)Nc2cnccn2)cc1OC1CCCC1 | 0.25 |  |  |
| COc1ccc(C(=O)Nc2c(C)noc2C)cc1OC1CCCC1 | 0.45 |  |  |
| COc1ccc(C(=O)Oc2c(Cl)cccc2Cl)cc1OC1CCCC1 | > 1000 |  |  |
| COc1ccc(C2CNC(=O)C2)cc1OC1CCCC1 (centres undefined) [ROLIPRAM] |  |  | Duration (Cavia porcellus [9]): 38 min; Reduction (Cavia porcellus [9]): 58%; IC50 (Cavia porcellus [6]): 0.16 µM; Duration (Cavia porcellus [7]): 29 min; Reduction (Cavia porcellus [7]): 48%; Duration (Cavia porcellus [10]): 15 min; Reduction (Cavia porcellus [10]): 15% |
| COc1ccc(C(=O)Nc2nccs2)cc1OC1CCCC1 | 6.5 |  |  |
| COc1ccc(C(=O)Nc2c(Cl)cncc2Cl)cc1OC1CC2CCC1C2 (stereo in doubt; (-)16f) | 0.001 |  |  |
| COc1ccc(C(=O)Nc2ccccc2Cl)cc1OC(=O)C1CCCC1 | > 1000 |  |  |
| COc1ccc(C(=O)Nc2ccccc2)cc1OC1CCCC1 | 2.6 | > 1000 | IC50 (Phosphodiesterase 4 [3]): 0.145 µM; Duration (Cavia porcellus [4]): 6 min; IC50 (Cavia porcellus [6]): > 10 µM; Reduction (Cavia porcellus [7]): 32%; IC50 (Phosphodiesterase 4 [8]): 2.566 µM |
| COc1ccc(C(=O)Nc2cccnc2)cc1OC1CCCC1 | 0.55 |  |  |
| COc1ccc(C(=O)Nc2ccccc2[N+](=O)[O-])cc1OC1CCCC1 | 0.25 | > 200 |  |
| COc1ccc(C(=O)Nc2c(C)nsc2C#N)cc1OC1CCCC1 | 0.2 |  |  |
| COc1ccc(C(=O)Nc2c(Cl)cccc2Cl)cc1OC1CC2CCC1C2 (centres undefined) | 0.01 |  |  |
| COc1ccc(C(=O)Nc2c(F)cccc2F)cc1OC1CCCCC1 | 0.4 |  |  |
| COc1ccc(C(=O)Nc2ccccc2C#N)cc1OC1CCCC1 | 2.5 | 9.5 |  |
| COc1ccc(C(=O)Nc2c(C)cccc2Cl)cc1OC1CCCC1 | 0.1 | > 1000 | IC50 [2]: > 1000 µM |

Second part, led by results:

| IC50 (Phosphodiesterase 4A) [µM] | IC50 [1] [µM] | SMILES | further results |
| --- | --- | --- | --- |
| 3.1 | > 1000 | COc1ccc(C(=O)Nc2ccccc2C(F)(F)F)cc1OC1CCCC1 | IC50 [2]: > 1000 µM |
| 3.5 |  | COc1ccc(C(=O)Nc2ncccn2)cc1OC1CCCC1 |  |
| 0.5 |  | COc1ccc(C(=O)Nc2c(C)nsc2C)cc1OC1CCCC1 |  |
| > 1000 |  | COc1ccc(C(=O)Nc2ccccc2Cl)cc1OC(=O)C(C)(C)C |  |
| 1.3 | > 200 | COc1ccc(C(=O)Nc2ccccc2O)cc1OC1CCCC1 | IC50 [2]: > 200 µM |
| 1.2 | > 200 | COc1ccc(C(=O)Nc2ccccc2SC)cc1OC1CCCC1 | IC50 [2]: > 200 µM |
| 0.1 |  | COc1ccc(C(=O)Nc2c(Cl)cncc2Cl)cc1OC |  |
| 1.6 |  | CCCOc1cc(C(=O)Nc2c(F)cccc2F)ccc1OC |  |
| 0.5 |  | COc1ccc(C(=O)Nc2c(C)nsc2Br)cc1OC1CCCC1 |  |
| 0.035 |  | COc1ccc(C(=O)Nc2c(C)cncc2C)cc1OC1CCCC1 |  |
| 0.016 |  | COc1ccc(C(=O)Nc2ccncc2Cl)cc1OC1CCCC1 | IC50 (Phosphodiesterase 4 [3]): 0.002 µM; Duration (Cavia porcellus [4]): 15 min; IC50 (Cavia porcellus [6]): 0.03 µM; Reduction (Cavia porcellus [7]): 26%; IC50 (Phosphodiesterase 4 [8]): 0.016 µM |
| 0.001 |  | COc1ccc(C(=O)Nc2c(Cl)cncc2Cl)cc1OC1CC2CCC1C2 (racemic) | IC50 (Phosphodiesterase 4 [3]): 0.0005 µM; Duration (Cavia porcellus [9]): 29 min; Reduction (Cavia porcellus [9]): 35%; Duration (Cavia porcellus [5]): 59 min; Reduction (Cavia porcellus [5]): 80%; IC50 (Cavia porcellus [6]): 0.022 µM; IC50 (Phosphodiesterase 4 [8]): 0.0014 µM |
| 0.07 |  | CCCCOc1cc(C(=O)Nc2c(Br)cncc2Br)ccc1OC |  |
| 0.24 | > 1000 | COc1ccc(C(=O)Nc2c(F)cccc2Cl)cc1OC1CCCC1 | IC50 [2]: > 1000 µM |
| > 1000 |  | COc1ccc(C(=O)Nc2ccccc2Cl)cc1OC(=O)c1ccccc1 |  |
| 1.7 | > 40 | COc1ccc(C(=O)Nc2ccccc2C(=O)c2ccccc2)cc1OC1CCCC1 | IC50 [2]: > 40 µM |
| 3 | > 40 | COC(=O)c1ccccc1NC(=O)c1ccc(OC)c(OC2CCCC2)c1 | IC50 [2]: > 40 µM |
| 0.05 |  | COc1ccc(C(=O)Nc2c(Cl)cncc2Cl)cc1OC1CCCCC1 |  |
| 0.19 | > 200 | COc1ccc(C(=O)Nc2ccccc2Cl)cc1OC1CCCC1 | IC50 (Phosphodiesterase 4 [3]): 0.051 µM; IC50 [2]: > 200 µM; Duration (Cavia porcellus [5]): 27 min; Reduction (Cavia porcellus [5]): 43%; IC50 (Cavia porcellus [6]): 0.45 µM; IC50 (Phosphodiesterase 4 [8]): 0.186 µM |
| 0.36 |  | COc1ccc(C(=O)Nc2ncccc2Cl)cc1OC1CCCC1 |  |
| 0.12 |  | COc1ccc(C(=O)Nc2cnccc2Cl)cc1OC1CCCC1 |  |
| 1.3 | > 40 | COc1ccc(C(=O)Nc2cccc(Cl)c2)cc1OC1CCCC1 | IC50 [2]: > 40 µM |
| 0.001 |  | COc1ccc(C(=O)Nc2c(Cl)cncc2Cl)cc1OC1CC2CCC1C2 (stereo in doubt; (+)16g) |  |
| > 200 | > 200 | COc1ccc(C(=O)Nc2cccc(Cl)c2Cl)cc1OC1CCCC1 | IC50 [2]: > 200 µM |
| 0.02 |  | COc1ccc(C(=O)Nc2c(Cl)c(F)nc(F)c2Cl)cc1OC1CCCC1 |  |

Source: ChEMBL document CHEMBL1127531, “Selective type IV phosphodiesterase inhibitors as antiasthmatic agents. The syntheses and biological activities of 3-(cyclopentyloxy)-4-methoxybenzamides and analogues” (J Med Chem, 1994)
